Data on 22 compounds can be found in ChEMBL document CHEMBL2016460, “Synthesis, biological evaluation, and molecular docking studies of 2,6-dinitro-4-(trifluoromethyl)phenoxysalicylaldoxime derivatives as novel antitubulin agents” (Bioorg Med Chem, 2012).

Assay [1] concerns MCF7. Kind of assay: Antiproliferative activity against human MCF7 cells after 48 hrs by MTT assay. In kind it is functional, cell-based. Conditions: MCF7, 48 h. In outline:
(§1)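 Cells were seeded into 96-well plates in complete medium and preincubated 24 h at 37 °C, 5% CO2. Compounds at preset concentrations were added to six wells, with colchicine and CA-4 run alongside as references, and exposed for 48 h. MTT (2.5 mg mL^-1 in PBS) was added for 4 h, followed by SDS/isobutyl alcohol/HCl extraction overnight at 37 °C. OD was read at 570 nm, with three replicate wells per concentration.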
In general terms: Tetrazolium dyes change colour on reduction, which living cells bring about.

Assay [2] concerns HepG2. In words: Antiproliferative activity against human HepG2 cells after 48 hrs by MTT assay. The format is functional, cell-based. Conditions: HepG2, 48 h. The method, boiled down: as §1
For assay [3], the system named is A549. Kind of assay: Antiproliferative activity against human A549 cells after 48 hrs by MTT assay. Conditions: A549, 48 h. In kind it is functional, cell-based. In outline:
as §1

Assay [4] can be described thus: Inhibition of bovine tubulin polymerization after 20 mins by spectrophotometry. The arrangement: species or system Bos taurus. In outline: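 Tubulin was preincubated in glutamate buffer at 30 °C and then cooled to 0 °C. GTP was added, samples were moved to 0 °C cuvettes and warmed to 30 °C, and assembly was followed turbidimetrically in a recording spectrophotometer. IC50 was taken as the concentration inhibiting the extent of assembly by 50% after 20 min.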

In assay [5] the test system is MCF7. Kind of assay: Induction of apoptosis in human MCF7 cells assessed as early apoptotic cells at 0.01 uM incubated for 24 hrs by Annexin-V-FITC/PI staining based flow cytometry (reference value: 7.4 %). The format is functional. Background: A flow cytometer gives signals particle by particle.
Assay [6] has as its system MCF7. In words: Induction of apoptosis in human MCF7 cells assessed as late apoptotic cells at 0.01 uM incubated for 24 hrs by Annexin-V-FITC/PI staining based flow cytometry (reference value: 3.17 %). The format is functional.
Assay [7] concerns MCF7. In words: Induction of apoptosis in human MCF7 cells assessed as early apoptotic cells at 0.05 uM incubated for 24 hrs by Annexin-V-FITC/PI staining based flow cytometry (reference value: 7.4 %). The format is functional.
Assay [8] concerns MCF7. Kind of assay: Induction of apoptosis in human MCF7 cells assessed as late apoptotic cells at 0.05 uM incubated for 24 hrs by Annexin-V-FITC/PI staining based flow cytometry (reference value: 3.17 %). The format is functional.
Assay [9] has as its system MCF7. Kind of assay: Induction of apoptosis in human MCF7 cells assessed as early apoptotic cells at 0.25 uM incubated for 24 hrs by Annexin-V-FITC/PI staining based flow cytometry (reference value: 7.4 %). In kind it is functional.
Assay [10] has as its system MCF7. In words: Induction of apoptosis in human MCF7 cells assessed as late apoptotic cells at 0.25 uM incubated for 24 hrs by Annexin-V-FITC/PI staining based flow cytometry (reference value: 3.17 %). In kind it is functional.
The test system of assay [11] is MCF7. Kind of assay: Induction of apoptosis in human MCF7 cells assessed as late apoptotic cells incubated for 24 hrs by Annexin-V-FITC/PI staining based flow cytometry. The format is functional, cell-based.

Molecules are shown by their SMILES.

One may read the IC50 as the concentration at which inhibition is half-maximal. A high value points to a need for much substance. As to `O=[N+]([O-])c1cc(C(F)(F)F)cc([N+](=O)[O-])c1Oc1c(Br)cc(Br)cc1/C=N\OCc1ccccc1Cl`, the IC50 was 2.32 µM in assay [1], 2.45 µM in assay [2], 4.12 µM in [3] and 18.1 µM in assay [4].
Turning to `O=[N+]([O-])c1cc(C(F)(F)F)cc([N+](=O)[O-])c1Oc1ccccc1/C=N\OCc1ccccc1`, the IC50 is 1.33 µM in assay [1], 1.33 µM in [2], 1.47 µM in assay [3] and 14 µM in assay [4].
In the case of `O=[N+]([O-])c1cc(C(F)(F)F)cc([N+](=O)[O-])c1Oc1c(Br)cc(Br)cc1/C=N/OCc1ccc(Cl)cc1Cl`, the IC50 came out at 2.09 µM in [1], 1.05 µM in [2], 6.19 µM in assay [3] and 15.7 µM in assay [4].
Regarding `O=[N+]([O-])c1cc(C(F)(F)F)cc([N+](=O)[O-])c1Oc1ccc(Br)cc1/C=N\OCc1ccc(Cl)cc1Cl`, the IC50 in [1] is 1.34 µM; in assay [2], 1.07 µM; in assay [3] it was 2.06 µM; in assay [4], 7.06 µM.
With `O=[N+]([O-])c1cc(C(F)(F)F)cc([N+](=O)[O-])c1Oc1c(Br)cc(Br)cc1/C=N\OCc1ccccc1F`, the IC50 turned out to be 0.88 µM in assay [1], 1.1 µM in assay [2], 1.56 µM in assay [3] and 4.53 µM in assay [4].
In the same order, the values of `O=[N+]([O-])c1cc(C(F)(F)F)cc([N+](=O)[O-])c1Oc1c(Cl)cc(Cl)cc1/C=N\OCc1ccccc1` are 1.21 µM, 1.12 µM, 1.45 µM and 9.02 µM.
For `COc1ccc(/C=C\c2cc(OC)c(OC)c(OC)c2)cc1O` [COMBRETASTATIN A4], the IC50 in assay [1] stood at 0.41 µM; in assay [2] it was 0.19 µM; in assay [3], 0.09 µM; in assay [4], 0.7 µM.
In the case of `O=[N+]([O-])c1cc(C(F)(F)F)cc([N+](=O)[O-])c1Oc1ccc(Cl)cc1/C=N\OCc1ccccc1Cl`, the IC50 in [1] stood at 3.95 µM; in assay [2], 1.51 µM; in assay [3] it was 5.03 µM; in assay [4], 9.05 µM.
The matching figures for `O=[N+]([O-])c1cc(C(F)(F)F)cc([N+](=O)[O-])c1Oc1c(Br)cc(Br)cc1/C=N\OCc1ccccc1`: 1.83 µM, 1.48 µM, 2.15 µM and 18 µM.
As for `O=[N+]([O-])c1cc(C(F)(F)F)cc([N+](=O)[O-])c1Oc1ccccc1/C=N\OCc1ccccc1F`, the 50% inhibitory concentration (IC50) in [1] worked out at 0.7 µM; in assay [2] it was 0.68 µM; in assay [3] it was 0.86 µM; in [4], 3.06 µM. For the same compound, the Activity is given as 17.32% in [5]; 4.46% in [6]; 27.64% in assay [7]; 7.72% in assay [8]; 34.51% in [9]; 9.65% in [10]. Besides, in assay [11], the Activity entry is “Dose-dependent effect”.
With `O=[N+]([O-])c1cc(C(F)(F)F)cc([N+](=O)[O-])c1Oc1ccc(Cl)cc1/C=N\OCc1ccc(Cl)cc1Cl`, the 50% inhibitory concentration (IC50) in [1] was determined as 1.14 µM; in assay [2], 1.28 µM; in [3], 3.44 µM; in assay [4] it was 7.54 µM.
In the case of `O=[N+]([O-])c1cc(C(F)(F)F)cc([N+](=O)[O-])c1Oc1ccc(Br)cc1/C=N/OCc1ccccc1Cl`, the IC50 in assay [1] came out at 2.84 µM; in assay [2] it was 1.24 µM; in assay [3], 3.43 µM; in [4], 13.2 µM.
`O=[N+]([O-])c1cc(C(F)(F)F)cc([N+](=O)[O-])c1Oc1c(Cl)cc(Cl)cc1/C=N/OCc1ccccc1Cl`: the half-maximal inhibitory concentration (IC50) in assay [1] stood at 1.96 µM; in [2], 1.12 µM; in assay [3], 2.16 µM; in assay [4], 16.1 µM.
In the case of `O=[N+]([O-])c1cc(C(F)(F)F)cc([N+](=O)[O-])c1Oc1ccccc1/C=N/OCc1ccccc1Cl`, the IC50 in assay [1] came out at 1.1 µM; in [2], 1.17 µM; in assay [3] it was 1.43 µM; in [4] it was 6.92 µM.
As for `O=[N+]([O-])c1cc(C(F)(F)F)cc([N+](=O)[O-])c1Oc1ccccc1/C=N/OCc1ccc(Cl)cc1Cl`, the IC50 was determined as 0.94 µM in assay [1], 1.02 µM in assay [2], 1.61 µM in assay [3] and 4.08 µM in assay [4].
In the same order, the values of `O=[N+]([O-])c1cc(C(F)(F)F)cc([N+](=O)[O-])c1Oc1ccc(Br)cc1/C=N\OCc1ccccc1` are 1.15 µM, 1.18 µM, 2.24 µM and 15.4 µM.
The matching figures for `O=[N+]([O-])c1cc(C(F)(F)F)cc([N+](=O)[O-])c1Oc1c(Cl)cc(Cl)cc1/C=N/OCc1ccc(Cl)cc1Cl`: 1.03 µM, 0.94 µM, 1.42 µM and 6.18 µM.
For the compound `O=[N+]([O-])c1cc(C(F)(F)F)cc([N+](=O)[O-])c1Oc1ccc(Br)cc1/C=N\OCc1ccccc1F`, the IC50 in assay [1] came out at 1.12 µM; in assay [2], 0.89 µM; in assay [3] it was 1.28 µM; in assay [4], 6.9 µM.
In the same order, the values of `COc1cc2c(c(OC)c1OC)-c1ccc(OC)c(=O)cc1[C@@H](NC(C)=O)CC2` [COLCHICINE] are 0.53 µM, 0.23 µM, 0.75 µM and 1.72 µM.
The matching figures for `O=[N+]([O-])c1cc(C(F)(F)F)cc([N+](=O)[O-])c1Oc1ccc(Cl)cc1/C=N\OCc1ccccc1F`: 1.11 µM, 1.02 µM, 2.57 µM and 7.07 µM.
Take `O=[N+]([O-])c1cc(C(F)(F)F)cc([N+](=O)[O-])c1Oc1c(Cl)cc(Cl)cc1/C=N\OCc1ccccc1F`: the IC50 in assay [1] is 0.8 µM; in assay [2], 0.82 µM; in [3] it was 1.23 µM; in assay [4] it was 3.65 µM.
Turning to `O=[N+]([O-])c1cc(C(F)(F)F)cc([N+](=O)[O-])c1Oc1ccc(Cl)cc1/C=N\OCc1ccccc1`, the IC50 in [1] is 1.22 µM; in [2], 1.79 µM; in [3], 3.41 µM; in assay [4] it was 30.9 µM.
